697 NFkB inh = lowers PMA/ionomycin-induced NF-kB signal in 697 B cells | AID 435022 | 697 B-cell NF-kB luciferase reporter, 16 h | 330,000 compounds, 0.33% hits | inhibition, % at 4 µM; in the data active = inhibition above about 35%
IMP-1 inh = blocks Pseudomonas aeruginosa IMP-1 metallo-beta-lactamase. purified IMP-1, nitrocefin hydrolysis, epi-absorbance fluorescence. inhibition, % at 5.6 µM. 290,000 compounds, 0.45% hits. AID 1556;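 active = inhibition above the mean plus 3 SD of all compounds in the same screening run, cut at about 4.5% in these data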
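System: Purified recombinant IMP-1 metallo-beta-lactamase enzyme | Measured by: Fluorescence quenching readout, ex 480/em 530 nm | Replication: Singlicate | Incubation: 15 min preincubation plus 25 min reaction at 25 °C | Evaluation: Percent inhibition from optical density relative to buffer-blank wells | Benchmarks: DMSO with and without IMP-1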
aSyn UTR inh = 5' untranslated region of α-synuclein, MLPCN primary screen; alpha-synuclein 5'UTR reporter, inhibitor activity; 300,000 compounds, 0.82% hits; inhibition, % (tested at 7.5 µM); in the data active = inhibition above about 60%;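 note: H4 neuroglioblastoma cells stably carrying SNCA 5'UTR luciferase fusion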
Jurkat NFkB inh = inhibitors of the PMA/ionomycin-induced NF-kB reporter in Jurkat cells; PMA/ionomycin-induced NF-kB luciferase reporter, luminescence; inhibition, % at 4 µM; 330,000 compounds, 0.53% hits; in the data active = inhibition above about 50%
Mdm2 MdmX PPI = disrupts the human Mdm2-MdmX interaction | SaOS-2 split-luciferase Mdm2/MdmX complementation, luminescence | 330,000 compounds, 3% hits | inhibition, % at 8 µM | O15151+Q00987 | AID 485346;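 active = inhibition of at least 50% at 8 µM in the primary screen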
Target sequence (O15151 whole entry, looked up): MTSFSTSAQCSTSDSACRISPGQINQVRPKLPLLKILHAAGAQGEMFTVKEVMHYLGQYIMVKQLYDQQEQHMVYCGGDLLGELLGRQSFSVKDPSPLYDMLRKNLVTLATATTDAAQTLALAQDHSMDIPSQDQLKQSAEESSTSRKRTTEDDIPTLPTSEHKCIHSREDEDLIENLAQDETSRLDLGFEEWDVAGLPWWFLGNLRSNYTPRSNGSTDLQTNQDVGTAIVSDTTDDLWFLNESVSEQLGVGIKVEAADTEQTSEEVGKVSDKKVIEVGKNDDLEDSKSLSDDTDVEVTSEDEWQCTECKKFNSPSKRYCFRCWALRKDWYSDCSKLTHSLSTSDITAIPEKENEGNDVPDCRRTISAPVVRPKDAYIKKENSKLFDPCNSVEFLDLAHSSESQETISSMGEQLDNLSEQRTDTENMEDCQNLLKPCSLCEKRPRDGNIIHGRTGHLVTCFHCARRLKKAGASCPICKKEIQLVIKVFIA
Target sequence (Q00987 whole entry, looked up): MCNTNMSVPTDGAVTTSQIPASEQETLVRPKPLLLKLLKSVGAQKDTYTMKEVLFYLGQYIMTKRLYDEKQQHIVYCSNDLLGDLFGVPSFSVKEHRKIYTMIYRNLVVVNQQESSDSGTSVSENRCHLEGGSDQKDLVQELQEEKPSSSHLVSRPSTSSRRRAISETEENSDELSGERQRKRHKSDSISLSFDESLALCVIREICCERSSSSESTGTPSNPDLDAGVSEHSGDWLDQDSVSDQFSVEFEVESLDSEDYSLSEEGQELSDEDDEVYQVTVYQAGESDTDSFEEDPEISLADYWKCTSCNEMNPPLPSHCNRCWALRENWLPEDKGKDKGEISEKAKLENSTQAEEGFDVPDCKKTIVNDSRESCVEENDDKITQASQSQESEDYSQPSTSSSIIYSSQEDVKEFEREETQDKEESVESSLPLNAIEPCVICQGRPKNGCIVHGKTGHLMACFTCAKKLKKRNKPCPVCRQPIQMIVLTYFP
VIM-2 inh = blocks Pseudomonas aeruginosa VIM-2 metallo-beta-lactamase; AID 1527; inhibition, % at 5.6 µM; purified VIM-2, nitrocefin hydrolysis, epi-absorbance fluorescence; 290,000 compounds, 0.89% hits;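 active = inhibition above the mean of all tested compounds plus 3 SD, cutoff set per screening run, cut at about 7.5% in these data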;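 note: red hydrolysis product quenches plate fluorescence so inhibitors raise well fluorescence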
Mdm2-MdmX conf = human Mdm2/MdmX binding inhibition, confirmed. shares compounds with Mdm2 MdmX PPI. luminescent assay. inhibition, % at 8 µM. 10,000 compounds, 55% hits; in the data active = inhibition above about 40%
Full FLuc ctr = inhibits full-length luciferase, flagging false Mdm2/MdmX hits. 6,200 compounds, 77% hits. SaOS-2 full-length luciferase counterscreen, luminescence. shares compounds with Mdm2 MdmX PPI. inhibition, % at 8 µM. AID 504607;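 active = mean inhibition at 8 µM reaching about 37%, which flags the compound as non-specific, limit read from the data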;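 note: p53-null SaOS-2 cells with luciferase driven by a doxycycline-inducible promoter; compound on cells about two nights before reading with doxycycline added after day one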
A number is an active result; . = inactive; ? = inconclusive; / = no result given; ! = a repeat was not active. The list is not random: actives were taken first. Their share in the collection is about 4.7%.

SMILES	697 NFkB inh	IMP-1 inh	aSyn UTR inh	Jurkat NFkB inh	Mdm2 MdmX PPI	VIM-2 inh	Mdm2-MdmX conf	Full FLuc ctr
Cn1cc([N+](=O)[O-])c(C(=O)Nc2ccc(Br)cn2)n1	.	.	.	.	56	.	44	90
CN(C)CCCNc1cc(-c2ccccc2)nc2cc(-c3cccc(F)c3)nn12	.	.	.	.	63.0	.	.	50.9
CCn1c(=O)c(C(=O)NCCCO)c(O)c2ccccc21	.	.	.	.	79	.	41	58
O=C(NCc1ccccc1)c1ccc2nc(N3CCOCC3)sc2c1	.	.	.	.	.	.	/	/
CCOC(=O)C1=C(COCCN)NC(C)=C(C(=O)OC)C1c1ccccc1Cl (configuration not stated)	.	/	.	.	61.9!	/	.	/
COC1(OC)C(/C=C/c2ccc(Cl)cc2)C(C#N)(C#N)C1(OC)OC (configuration not stated)	.	.	.	.	88.2	.	56.6	.
O=C(Nc1nc2ccc(Br)cc2s1)c1ccco1	.	.	.	.	.	.	/	/
COc1cc([N+](=O)[O-])cc(/C=N/NC(=O)c2cncc(Br)c2)c1O	.	.	.	.	.	.	/	/
Cc1ccc(-c2csc3nc4c5ccccc5c(NCCCN(C)C)nn4c(=O)c23)cc1	.	.	116	.	100	.	50	64
Cc1ccc(C)c(NCC(O)c2ccccc2)c1 (configuration not stated)	.	.	.	.	.	.	/	/
COc1cc([N+](=O)[O-])cc(/C=N/NC(=O)Cn2nc(C)cc2C)c1O	.	.	.	.	57.4	.	64.7	50.3
CCOc1cc2[nH]c(=S)n(CCc3ccc(OC)c(OC)c3)c(=O)c2cc1OCC	.	.	.	.	83	.	.	/
COc1ccc(-c2cc3c(=O)n(CC(=O)NCc4ccc(F)cc4)ncn3n2)cc1	.	.	.	.	86.0	.	.	/
Nc1c(C(=O)NC2CCCC2)c2nc3ccccc3nc2n1/N=C/c1cccnc1	.	/	.	.	51	/	.	/
CCOc1cccc2sc(N(CCCN(C)C)C(=O)c3ccc(S(=O)(=O)N(C)Cc4ccccc4)cc3)nc12	.	.	?	.	74	.	.	60
CCCNC(=O)C(Cc1cccc(C#N)c1)NC(=O)c1cccc([N+](=O)[O-])c1 (configuration not stated)	.	/	/	.	.	/	/	/

Screens as filed in PubChem BioAssay.
